Drawing on ChEMBL document CHEMBL1140191, “Lynamicins A-E, chlorinated bisindole pyrrole antibiotics from a novel marine actinomycete” (J Nat Prod, 2008), this text covers MIC and IC50 for seven compounds.

Assay [1] deals with Staphylococcus epidermidis. As to the kind of experiment: Antibacterial activity against multi drug-resistant Staphylococcus epidermidis ATCC 700578 after 14 to 16 hrs by serial microbroth dilution method. The class given is functional. The essentials:
(§1)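 Broth microdilution MIC per NCCLS standards in cation-adjusted Mueller-Hinton broth, without CO2. Final inoculum approximately 5 × 10^5 cfu/mL. Incubated 35 °C for 14-16 h. MIC taken as the lowest drug concentration preventing visible growth.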

Assay [2] relates to Staphylococcus aureus. In words: Antibacterial activity against methicillin-sensitive Staphylococcus aureus ATCC 29213 after 14 to 16 hrs by serial microbroth dilution method. The class given is functional. In a few lines:
(§2)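 NCCLS broth microdilution in cation-adjusted Mueller-Hinton broth, no CO2 incubation. Final inoculum about 5 × 10^5 cfu/mL. Plates held at 35 °C for 14-16 h. MIC read as the lowest concentration with no visible bacterial growth.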
In general terms: Broth dilution looks for growth in wells or tubes with falling amounts of substance.

The test system of assay [3] is Haemophilus influenzae. As to the kind of experiment: Antibacterial activity against Haemophilus influenzae ATCC 49766 after 14 to 16 hrs. The class given is functional. In a few lines: (§3)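 Serial microbroth dilution (NCCLS) in Haemophilus Test Medium in a CO2 incubator. Final inoculum about 5 × 10^5 cfu/mL, 35 °C for 14-16 h. MIC is the lowest drug concentration preventing visible growth.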

The subject of assay [4] is Streptococcus pneumoniae. In words: Antibacterial activity against penicillin-resistant Streptococcus pneumoniae ATCC 51915after 14 to 16 hrs. In kind it is functional. In a few lines: (§4)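 Serial microbroth dilution MIC per NCCLS in cation-adjusted Mueller-Hinton broth II with lysed horse blood. Incubated in a CO2 incubator at 35 °C for 14-16 h. Final inoculum approximately 5 × 10^5 cfu/mL. MIC read as the lowest concentration with no visible growth.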

For the next assay, the system named is Enterococcus faecalis. In words: Antibacterial activity against vancomycin-sensitive Enterococcus faecalis ATCC 29212 after 14 to 16 hrs by serial microbroth dilution method. The class given is functional. The essentials: as §2
The test system of another assay is Escherichia coli. In words: Antibacterial activity against Escherichia coli imp permeable mutant after 14 to 16 hrs by serial microbroth dilution method. In kind it is functional. In a few lines: as §1
Another assay relates to Enterococcus faecium. As to the kind of experiment: Antibacterial activity against vancomycin-resistant Enterococcus faecium ATCC 700221 after 14 to 16 hrs by serial microbroth dilution method. In kind it is functional. In a few lines:
as §1

Assay [5] concerns Haemophilus influenzae. In words: Antibacterial activity against Haemophilus influenzae ATCC […] after 14 to 16 hrs. The class given is functional. In a few lines: as §3
For assay [6], the system named is Staphylococcus aureus. As to the kind of experiment: Antibacterial activity against methicillin-resistant Staphylococcus aureus ATCC 43300 after 14 to 16 hrs by serial microbroth dilution method. The class given is functional. The essentials: as §1
Assay [7] relates to Streptococcus pneumoniae. As to the kind of experiment: Antibacterial activity against penicillin-sensitive Streptococcus pneumoniae ATCC 49619 after 14 to 16 hrs. In kind it is functional. In a few lines:
as §4

Assay [8] relates to Staphylococcus epidermidis. In words: Antibacterial activity against multi drug-resistant Staphylococcus epidermidis ATCC 700582 after 14 to 16 hrs by serial microbroth dilution method. The class given is functional. The essentials:
as §1

The next assay has as its system Herpesviridae sp. In words: Antiviral activity against HSV. In kind it is functional, organism-based.

A word on the IC50: it is the concentration needed to halve the response being measured. A higher IC50 goes with weaker potency in that assay.

Converted amounts (≈) assume the structure as drawn.

`Clc1cc2[nH]cc(-c3c[nH]cc3-c3c[nH]c4cc(Cl)c(Cl)cc34)c2cc1Cl` [LYNAMICIN C]: the MIC in [1] worked out at 2.3 µM (≈ 1 µg/mL); against Staphylococcus aureus [2], 2.5 µM (≈ 1.09 µg/mL); in the assay with Haemophilus influenzae [3] it was 15 µM (≈ 6.53 µg/mL); in the assay with Streptococcus pneumoniae [4], 46 µM (≈ 20 µg/mL); in the assay with Enterococcus faecalis, 5.8 µM (≈ 2.52 µg/mL); against Escherichia coli, 15 µM (≈ 6.53 µg/mL). Further, the MIC was determined as 4.6 µM (≈ 2 µg/mL) against Enterococcus faecium; 9.2 µM (≈ 4 µg/mL) in the assay on Haemophilus influenzae [5]; 3.5 µM (≈ 1.52 µg/mL) in the assay with Staphylococcus aureus [6]; 46 µM (≈ 20 µg/mL) in the assay with Streptococcus pneumoniae [7]; 2.3 µM (≈ 1 µg/mL) in assay [8].
Consider `O=C(O)c1[nH]c(C(=O)O)c(-c2c[nH]c3ccccc23)c1-c1c[nH]c2ccccc12` [LYCOGALIC ACID A], for which 17.2 µg/mL (≈ 44.6 µM) corresponded to half-maximal inhibition in the assay on Herpesviridae sp. (IC50).
Take `COC(=O)c1[nH]c(C(=O)OC)c(-c2c[nH]c3ccc(Cl)cc23)c1-c1c[nH]c2ccc(Cl)cc12` [LYNAMICIN D]: the MIC in [1] is 8.3 µM (≈ 4 µg/mL); in the assay on Staphylococcus aureus [2], 6.2 µM (≈ 2.99 µg/mL); against Haemophilus influenzae [3], 17 µM (≈ 8.2 µg/mL); against Streptococcus pneumoniae [4], 42 µM (≈ 20.3 µg/mL); against Enterococcus faecalis it was 17 µM (≈ 8.2 µg/mL); in the assay with Escherichia coli, greater than 67 µM. Besides, the MIC was found to be 17 µM (≈ 8.2 µg/mL) in the assay on Enterococcus faecium; 10 µM (≈ 4.82 µg/mL) in the assay on Haemophilus influenzae [5]; 6.2 µM (≈ 2.99 µg/mL) against Staphylococcus aureus [6]; 50 µM (≈ 24.1 µg/mL) against Streptococcus pneumoniae [7]; 8.3 µM (≈ 4 µg/mL) in assay [8].
`COC(=O)c1[nH]cc(-c2c[nH]c3ccc(Cl)cc23)c1-c1c[nH]c2ccc(Cl)cc12` [LYNAMICIN A]: the MIC in assay [1] was found to be 9.5 µM (≈ 4.03 µg/mL); with Staphylococcus aureus [2], 4.3 µM (≈ 1.82 µg/mL); with Haemophilus influenzae [3] it was 28 µM (≈ 11.9 µg/mL); with Streptococcus pneumoniae [4] it was 57 µM (≈ 24.2 µg/mL); against Enterococcus faecalis it was 19 µM (≈ 8.06 µg/mL); against Escherichia coli, 16 µM (≈ 6.79 µg/mL). Also, the MIC amounted to 19 µM (≈ 8.06 µg/mL) in the assay with Enterococcus faecium; 38 µM (≈ 16.1 µg/mL) in the assay on Haemophilus influenzae [5]; 4.7 µM (≈ 1.99 µg/mL) with Staphylococcus aureus [6]; 57 µM (≈ 24.2 µg/mL) in the assay on Streptococcus pneumoniae [7]; 9.5 µM (≈ 4.03 µg/mL) in [8].
Turning to `COC(=O)c1[nH]cc(-c2c[nH]c3cc(Cl)c(Cl)cc23)c1-c1c[nH]c2ccc(Cl)cc12` [LYNAMICIN B], the MIC in [1] was 2.2 µM (≈ 1.01 µg/mL); against Staphylococcus aureus [2] it was 1.8 µM (≈ 0.826 µg/mL); against Haemophilus influenzae [3] it was 13 µM (≈ 5.96 µg/mL); in the assay on Streptococcus pneumoniae [4], 18 µM (≈ 8.26 µg/mL); in the assay with Enterococcus faecalis, 3.3 µM (≈ 1.51 µg/mL); with Escherichia coli, 13 µM (≈ 5.96 µg/mL). Moreover, the MIC against Enterococcus faecium worked out at 4.4 µM (≈ 2.02 µg/mL); in the assay with Haemophilus influenzae [5], 4.4 µM (≈ 2.02 µg/mL); in the assay with Staphylococcus aureus [6] it was 2.2 µM (≈ 1.01 µg/mL); in the assay on Streptococcus pneumoniae [7], 18 µM (≈ 8.26 µg/mL); in assay [8], 2.2 µM (≈ 1.01 µg/mL).
`COC(=O)c1[nH]c(C(=O)OC)c(-c2c[nH]c3ccccc23)c1-c1c[nH]c2ccccc12` [LYCOGARUBIN C] yielded an IC50 in the assay on Herpesviridae sp. of 17.2 µg/mL (≈ 41.6 µM).
As for `COC(=O)c1[nH]c(C(=O)OC)c(-c2c[nH]c3ccc(Cl)cc23)c1-c1c[nH]c2ccccc12` [LYNAMICIN E], the MIC in [1] was 45 µM (≈ 20.2 µg/mL); in the assay on Staphylococcus aureus [2] it was greater than 45 µM; against Haemophilus influenzae [3], greater than 72 µM; with Streptococcus pneumoniae [4], greater than 72 µM; against Enterococcus faecalis it was greater than 54 µM; against Escherichia coli, greater than 72 µM. Also, the MIC in the assay with Enterococcus faecium is greater than 54 µM; in the assay on Haemophilus influenzae [5], greater than 72 µM; against Staphylococcus aureus [6] it was 27 µM (≈ 12.1 µg/mL); in the assay with Streptococcus pneumoniae [7], greater than 72 µM; in assay [8], greater than 72 µM.
